# Screening data deposited in PubChem by several laboratories.
# The list is not random: actives were taken first. Their share in the collection is about 2.5%.
# MEKK3 PB1 HTS: raises or lowers MEK5 binding to the human MEKK3 PB1 domain. bead-based flow cytometry, Alexa488-MEK5 binding to MEKK3; actives lie on both sides; 0 = blocked by unlabeled MEK5, 100 = vehicle. AID 1529. actives 1.4% (n = 290,000). Q99759. binding response (% of control), % at 10 µM;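 active means binding response more than 3 SD above or below the average of its plate-row segment, actives on both sides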;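 further: Alexa488 bead fluorescence after subtracting the streptavidin-only scavenger bead signal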
# MEKK2wt PB1 HTS: raises or lowers MEK5 binding to wildtype human MEKK2 PB1 domain. Q9Y2U5. bead flow cytometry, Alexa488-MEK5 binding to MEKK2 WT; actives lie on both sides. binding response (% of control), % at 10 µM. actives 1.1% (n = 290,000). AID 1531; in the data active means binding response below about 67% or above about 130%
# MEKK2 mut-MEK5: signal of MEK5 binding to mutant human MEKK2 PB1 domain | percent response, % at 10 µM | actives 0.35% (n = 290,000) | bead flow cytometry, Alexa488-MEK5 binding to MEKK2 mutant; in the data active means percent response above about 24%, passing the limit was not always enough
# Rce1 inhib: yeast Ras-converting enzyme inhibition | Q03530 | yeast membranes, quenched prenylated peptide cleavage fluorescence | calls only | actives 0.27% (n = 290,000);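 active means fall in fluorescence gain of 50% or more versus controls, with final raw signal at or below 3038400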;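 further: plate controls were neutral control wells for no effect and wells lacking membranes for full effect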
# Target sequence (Q03530 whole entry, looked up): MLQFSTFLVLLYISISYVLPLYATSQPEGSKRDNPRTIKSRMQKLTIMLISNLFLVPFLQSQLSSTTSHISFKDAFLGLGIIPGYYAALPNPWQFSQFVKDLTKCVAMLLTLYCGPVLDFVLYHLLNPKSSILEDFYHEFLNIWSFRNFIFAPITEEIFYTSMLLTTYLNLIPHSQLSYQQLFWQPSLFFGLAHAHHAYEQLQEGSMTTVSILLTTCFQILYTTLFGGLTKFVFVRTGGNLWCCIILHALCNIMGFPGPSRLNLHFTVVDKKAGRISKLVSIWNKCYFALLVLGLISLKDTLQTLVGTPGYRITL
# UCH37 DUB inh: inhibitors of human deubiquitinating enzyme UCH37 | purified proteasome/UCH37, Ub-AMC cleavage fluorescence | Q9Y5K5 | actives 0.33% (n = 330,000) | inhibition, % (no concentration beside the values);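 active means mean inhibition over replicate wells above about 20%, limit read from the data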;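 further: 0% = compound-free wells with enzyme and 100% = wells lacking proteasome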
# Target sequence (Q9Y5K5 whole entry, looked up): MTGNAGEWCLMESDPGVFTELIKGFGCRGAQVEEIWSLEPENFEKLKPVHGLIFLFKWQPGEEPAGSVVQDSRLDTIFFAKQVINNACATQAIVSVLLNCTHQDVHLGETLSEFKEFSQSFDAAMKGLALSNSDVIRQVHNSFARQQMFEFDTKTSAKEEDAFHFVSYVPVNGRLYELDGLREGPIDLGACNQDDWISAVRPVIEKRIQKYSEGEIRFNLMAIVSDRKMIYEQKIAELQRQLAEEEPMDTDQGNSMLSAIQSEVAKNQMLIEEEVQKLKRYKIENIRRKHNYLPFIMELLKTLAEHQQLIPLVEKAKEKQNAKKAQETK
#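 Test system – human UCH37 enzyme supplied as purified proteasome complex · Incubation – 30 min preincubation with enzyme, 25 min cleavage at room temperature · Detection – AMC fluorescence from Ub-AMC cleavage, excitation 355 nm, emission 460 nm · Benchmarks – no-proteasome wells (full inhibition) and compound-free wells (no inhibition)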
# T cell HTS: T cell immune modulation candidate | 2C CD8+ T cell-vesicle binding, flow cytometry; hits give low values | response (vesicle binding), % at 7 µM | actives 0.068% (n = 330,000);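 active means response, share of CD8 T cells binding vesicles, and their 90th percentile fluorescence all below set limits, cut at about 80% in these data, passing the limit was not always enough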;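 further: values below 100% mean blocked vesicle binding to the CD8+ T cells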
#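 Material: murine 2C transgenic CD8+ T lymphocytes / Also added: QL9-peptide-loaded Drosophila micro-vesicles bearing Ld, ICAM-1 and B7-1 / Schedule: binding step 1.5 h, 37 °C, antibody labelling 20 min, ice / Signal: flow cytometry, PE anti-B7-1 (FL2) versus Alexa647 anti-CD8 (FL8), PFA-fixed / Evaluation: percent CD8+ FL2 mean versus row control / Benchmarks: naked versus QL9-loaded vesicles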
# MEKK2wt confirm: raises or lowers MEK5 binding to wildtype human MEKK2, retest. shares compounds with MEKK3 PB1 HTS. bead flow cytometry, Alexa488-MEK5 binding to MEKK2 WT; actives lie on both sides. binding response (% of control), % at 10 µM. actives 2.4% (n = 5,900). AID 1892; in the data active means binding response below about 16% or above about 210%; inactive means in between
# MEKK2mut confirm: signal of MEK5 binding to mutant human MEKK2, retest; shares compounds with MEKK3 PB1 HTS; bead flow cytometry, Alexa488-MEK5 binding to MEKK2 mutant; percent response, % at 10 µM; actives 2% (n = 5,900); in the data active means percent response mostly above about 71%, no sharp cut-off; inactive means mostly below about 38%;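 further: higher means compound restores mutant binding toward wildtype level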
# MEKK3 confirm: MEKK3-MEK5 PB1 inhibition, single concentration confirmation; actives 1.8% (n = 5,900); binding response (% of control), % at 10 µM; bead flow cytometry, Alexa488-MEK5 binding to MEKK3; hits give low values; shares compounds with MEKK3 PB1 HTS; AID 1894;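 active means binding response below 72% of control, or above a set upper limit, though filed actives all read lower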;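 further: 100% = DMSO only wells and 0% = binding blocked by excess unlabeled MEK5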
# * marks the source's active call; other numbers are inactive results; i = inactive; x = not tested or not shown; + = active, no number; [ ] = another dose, or the depositor's remark.
SMILES,MEKK3 PB1 HTS,MEKK2wt PB1 HTS,MEKK2 mut-MEK5,Rce1 inhib,UCH37 DUB inh,T cell HTS,MEKK2wt confirm,MEKK2mut confirm,MEKK3 confirm
COc1ccc(N2CC(C(=O)NN=Cc3c[nH]c4ccccc34)CC2=O)cc1 (stereo not given),x,x,x,x,7,x,x,x,x
CC1=NN(c2ccc(C)cc2)C(=O)/C1=C/c1ccc(-c2cc([N+](=O)[O-])ccc2O)o1,89,86,-8,i,3,x,x,x,x
CCN(Cc1ccccc1)c1ccc(/C=N/NC(=S)NC(C)C)cc1,59*[inhibitor],82,-1,i,x,245,146,19,107
O=[N+]([O-])c1ccccc1CN1CCN(Cc2ccccn2)CC1,2.0*[inhibitor],1.0*[inhibitor],-84,i,2,308,97,-3,96
Cc1cc(C2=NNC(=NCCc3ccccc3)SC2)c(C)n1CC1CCCO1 (stereo not given),105,150*,24,i,2,235,135,27,100
Cc1[nH]c(=O)[nH]c(=O)c1C=NNC(=O)[C@H](C)NC(=O)OC(C)(C)C,x,x,x,x,5,x,x,x,x
Cn1c(=O)c2c(nc(NN=Cc3cccnc3)n2Cc2ccccc2)n(C)c1=O,x,x,x,x,10,x,x,x,x
CC(NC(=O)C(=O)NN=Cc1cccc([N+](=O)[O-])c1)c1ccccc1 (stereo not given),x,x,x,x,-1,x,x,x,x
CC1=NNC(=O)C1C(c1ccccc1)C1C(=O)NN=C1C (stereo not given),129*,113,1,i,x,162,97,-6,101
CCC(OC(=O)C1=Cc2ccccc2OC1)C(=O)NC1CCCC1 (stereo not given),126*,114,11,i,-9,271,97,0,102
O=C(NN=C1CC(c2ccccc2)Oc2ccccc21)c1ccccn1 (stereo not given),x,x,x,x,-24,x,x,x,x
Clc1cccc(CNCCNCc2cccc(Cl)c2)c1,115,187*,17,i,1,130,161,37,108
CCC(=O)Nc1ccc(C(C)=NNS(=O)(=O)c2ccc(C)cc2)cc1,x,x,x,x,0,x,x,x,x
COc1ccc(NC(=O)C2(c3cccs3)CCOCC2)cc1,99,96,1,i,2,274,x,x,x
NC(N)=NN=Cc1ccccc1Cl,x,x,x,x,9,x,x,x,x
COc1ccc(/C=C(/NC(=O)c2ccccc2)C(=O)NN=Cc2ccc3c(c2)OCO3)cc1OC,x,x,x,x,12,x,x,x,x
COc1ccccc1CNC(=O)c1ccc(N2CCOCC2)c([N+](=O)[O-])c1,44*[inhibitor],53,-19,i,4,258,104,3,110
O=C(Nc1ccnn1C1CCN(CC2CC=CCC2)CC1)c1ccccc1 (stereo not given),101,104,-2,i,4,x,x,x,x
Cc1ccc(C(=O)Nc2ccc3c(c2)C(=O)NC3=O)cc1,99,96,0,i,-106,232,x,x,x
COc1cc(OC)cc(OCC(O)Cn2ccnc2C)c1 (stereo not given),2.0*[inhibitor],2.0*[inhibitor],-21,i,-1,499,95,-6,102
O=C(NN=Cc1cn[nH]c1-c1ccccc1)c1ccc([N+](=O)[O-])cc1,x,x,x,x,5,x,x,x,x
COc1ccc(CC(=O)NN=Cc2ccc(Cl)s2)cc1OC,x,x,x,x,7,x,x,x,x
O=C(CNC(=O)c1ccc(S(=O)(=O)N2CCCC2)cc1)N/N=C/c1ccccc1Cl,73*[inhibitor],69,-20,i,x,104,100,-9,102
CCc1ccc(NC(=S)NC(=O)CC(C)C)cc1,148*,110,1,i,1,96,104,11,108
CS(=O)(=O)N1CCN(c2ccc([N+](=O)[O-])cc2F)CC1,75*[inhibitor],79,-16,i,12,205,101,13,104
SMILES,MEKK3 PB1 HTS,MEKK2wt PB1 HTS,MEKK2 mut-MEK5,Rce1 inhib,UCH37 DUB inh,T cell HTS,MEKK2wt confirm,MEKK2mut confirm,MEKK3 confirm
O=C(NCCc1c[nH]c2ccccc12)C(=O)NCC(c1ccco1)N1CCN(c2ccc(F)cc2)CC1 (stereo not given),129*,107,0,i,-2,174,96,-6,102
CCOC(=O)Nc1cc(NC(=O)OCC)ncn1,x,x,x,x,-1,x,x,x,x
Cc1ccc(C)c(NC(=O)c2ccc(S(=O)(=O)C(F)F)cc2)c1,132*,109,1,i,1,196,99,-3,101
Cc1cnn(C(=O)c2cc(-c3ccccn3)nc3ccc(Cl)cc23)c1,101,97,0,i,1,434,x,x,x
Nc1[nH]n(-c2ccccc2)c(=O)c1N=Nc1ccc2c(c1)OCCO2,75*[inhibitor],80,-9,i,6,266,98,-2,103
COc1cc(O)c2c(c1)OC(C)(C)CC2=O,122*,116,7,i,4,670,100,0,103
CC[n+]1c(/C=C/N(C)c2ccccc2)n(-c2ccccc2)c2ccc(-c3nc4ccccc4s3)cc21,112,328*,140*,i,-17,236,262*,117*,115
CC1(C)OC2OC(C(=O)NN=Cc3cc(Br)ccc3O)C3OC(C)(C)OC3C2O1 (stereo not given),x,x,x,x,-3,x,x,x,x
O=C(c1ccc(OCCN2CCCCC2)cc1)c1c(-c2ccc(O)cc2)sc2cc(O)ccc12,111,201*,28*,i,2,513,143,33,94
NNC(=O)[C@@H]1C[C@@H]1c1ccccc1,153*,111,0,i,-1,244,84,-13,84
CCc1nnc(NC(=O)CSc2ccc(-c3ccccc3OC)nn2)s1,67*[inhibitor],83,-3,i,4,330,97,-3,100
CCN=C1NN=C(c2cc(C)n(CCc3ccccc3)c2C)CS1,106,130,12,x,5,x,x,x,x
CCC1=Nc2cc(C(=O)NCCCOC)ccc2Sc2ccccc21,125*,127,6,i,4,490,98,0,105
COc1ccccc1OCCC(=O)OCC(=O)Nc1ccc(Br)cc1,134*,108,1,i,1,666,102,2,103
COc1ccccc1CNC(=O)c1c(N)n(CCCN2CCOCC2)c2nc3ccccc3nc12,x,x,x,i,-236,x,x,x,x
COc1ccc(CC(=O)N2CCN=C2SCc2ccc([N+](=O)[O-])cc2)cc1,130*,118,3,i,2,i,95,-4,99
